Here are results for seven compounds from ChEMBL document CHEMBL1122583, “Structure-activity relationships among DNA gyrase inhibitors. Synthesis and biological evaluation of 1,2-dihydro-4, 4-dimethyl-1-oxo-2-naphthalenecarboxylic acids as 1-carba bioisosteres of oxolinic acid” (1984).

One test concerns Candida albicans. The experiment in a line: In vitro antifungal activity against Candida albicans (ATCC 10231). It counts as functional.
The subject of test [1] is Mycolicibacterium smegmatis. The experiment in a line: In vitro antifungal activity against Mycobacterium smegmatis (ATCC 607). Format: functional.
The next test concerns Nucleic Acid. The experiment in a line: In vitro DNA gyrase inhibition activity. It counts as nucleic-acid assay. The method, boiled down: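 DNA gyrase holoenzyme, purified using a heparin-Sepharose affinity column in place of the DEAE-cellulose step. Supercoiling of relaxed ColE1 plasmid was run on 1% agarose horizontal gels. Relaxed and supercoiled bands were quantified by densitometry of photographic negatives. Because inhibition is noncompetitive, Ki was taken as the concentration giving 50% inhibition of supercoil band formation.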

A further test has as its system Klebsiella pneumoniae. The experiment in a line: In vitro antifungal activity against Klebsiella pneumoniae AD (ATCC 10031). It counts as functional.
In another test the test system is Escherichia coli. The experiment in a line: In vitro antifungal activity against Escherichia coli (ATCC 9637). It counts as functional.
Test [2] concerns Salmonella enterica subsp. enterica serovar Gallinarum. The experiment in a line: In vitro antifungal activity against Salmonella gallinarum (ATCC 9184). It counts as functional.
For another test, the system named is Staphylococcus aureus. The experiment in a line: In vitro antifungal activity against Staphylococcus aureus (ATCC 13709). It counts as functional.

Converted amounts (≈) assume the structure as drawn. Where only a bound is given, the exact number is not on record here.

For orientation: MIC means the smallest concentration in the dilution series that meets the test's criterion for growth inhibition. Read a high MIC as a less susceptible organism. For `CC1(C)C=C(C(=O)O)C(=O)c2cc3c(cc21)CCO3`, the MIC with Candida albicans was more than 500 µg/mL; in test [1] it was 500 µg/mL (≈ 1940 µM); in the test on Klebsiella pneumoniae it was more than 500 µg/mL; with Escherichia coli, more than 500 µg/mL; in test [2], 500 µg/mL (≈ 1940 µM); in the test with Staphylococcus aureus, 500 µg/mL (≈ 1940 µM). The same compound gave a Ki (concentration giving 50% inhibition of gyrase supercoiling) in the test on Nucleic Acid of 300 µg/mL.
As to `CCn1cc(C(=O)O)c(=O)c2cc3c(cc21)OCO3` [OXOLINIC ACID], the MIC in the test on Candida albicans was more than 100 µg/mL; in test [1], 50 µg/mL (≈ 191 µM); with Klebsiella pneumoniae it was less than 0.1 µg/mL; in the test on Escherichia coli, 0.78 µg/mL (≈ 2.99 µM); in test [2], 0.78 µg/mL (≈ 2.99 µM); against Staphylococcus aureus, 3.13 µg/mL (≈ 12 µM).
As to `CC1(C)C=C(C(=O)O)C(=O)c2ccccc21`, the MIC was more than 250 µg/mL in the test on Candida albicans; 50 µg/mL (≈ 231 µM) in test [1]; more than 250 µg/mL with Klebsiella pneumoniae; more than 250 µg/mL in the test on Escherichia coli; 50 µg/mL (≈ 231 µM) in test [2]; 6.25 µg/mL (≈ 28.9 µM) in the test with Staphylococcus aureus. Besides, the Ki (concentration giving 50% inhibition of gyrase supercoiling) with Nucleic Acid worked out at 2000 µg/mL.
Consider `CC1(C)C=C(C(=O)O)C(=O)c2ccc3c(c21)OCC3`, for which the MIC (in the test with Candida albicans; in test [1]; in the test with Klebsiella pneumoniae; with Escherichia coli; in test [2]; with Staphylococcus aureus) was more than 100 µg/mL throughout. This compound also came in with a Ki (concentration giving 50% inhibition of gyrase supercoiling) in the test on Nucleic Acid of 300 µg/mL.
For the compound `COc1cc2c(cc1OC)C(C)(C)C=C(C(=O)O)C2=O`, the MIC (against Candida albicans; in test [1]; against Klebsiella pneumoniae; against Escherichia coli; in test [2]; against Staphylococcus aureus) was more than 100 µg/mL throughout. Besides, the Ki (concentration giving 50% inhibition of gyrase supercoiling) in the test on Nucleic Acid is more than 1000 µg/mL.
For `CCn1cc(C(=O)O)c(=O)c2ccc(C)nc21` [NALIDIXIC ACID], the MIC was more than 100 µg/mL in the test with Candida albicans; more than 100 µg/mL in test [1]; 3.13 µg/mL (≈ 13.5 µM) with Klebsiella pneumoniae; 12.5 µg/mL (≈ 53.8 µM) in the test with Escherichia coli; 12.5 µg/mL (≈ 53.8 µM) in test [2]; 100 µg/mL (≈ 431 µM) against Staphylococcus aureus.
`CC1(C)C=C(C(=O)O)C(=O)c2cc3c(cc21)OCO3`: the MIC in the test on Candida albicans is more than 500 µg/mL; in test [1], 500 µg/mL (≈ 1920 µM); in the test with Klebsiella pneumoniae it was more than 500 µg/mL; against Escherichia coli, more than 500 µg/mL; in test [2] it was 500 µg/mL (≈ 1920 µM); in the test on Staphylococcus aureus, 500 µg/mL (≈ 1920 µM). The same compound yielded a Ki (concentration giving 50% inhibition of gyrase supercoiling) with Nucleic Acid of 300 µg/mL.
